Compounds with a hit are over-represented: about 2.5% of the library has one in this group of screens.
SR-BI DiI inh – inhibitors of mouse SR-BI mediated HDL lipid uptake; Q61009; ldlA[mSR-BI] CHO cells, DiI-HDL uptake fluorescence, 3 h; inhibition, % at 12.5 µM; actives 0.96% (n = 320,000); AID 488896;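 active means mean replicate inhibition of at least 70% and a set share of replicates each scoring 70 or more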;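 further: 0% = median of neutral control wells and 100% = median of positive control wells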
dFosB act – mouse delta FosB homodimer activation. actives 0.99% (n = 340,000). activation, % at 25 µM. purified delta FosB, TAMRA-CDK5 oligo fluorescence polarization; percent of positive-control signal above neutral wells. P13346;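 active means mean activation above about 17%, with every replicate also reaching it, limit read from the data, passing the limit was not always enough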
SR-BI uptake up – enhances SR-BI lipid uptake from DiI-HDL; activation, % at 12.5 µM; actives 0.096% (n = 320,000); CHO ldlA[mSR-BI] cells, DiI-HDL uptake fluorescence, 3 h; 100 = double the neutral-control signal;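 active means mean replicate activation of at least 60% and every replicate at or above 60%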;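 further: 0% = median plate neutral-control signal and 100% = twice that signal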
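System: CHO ldlA[mSR-BI] cells / Medium: HEPES-buffered (25 mM, pH 7.4) F12 plus 0.5% BSA / Probe or stimulus: labelled HDL, 10 µg/mL / Doses: single compound concentration, delivered by pin transfer / Schedule: 3 h, 37 °C / Measured by: DiI fluorescence, bottom read / Measure: cell-associated DiI fluorescence as measure of HDL uptake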
NSD2 HMT inh – blocks human histone methyltransferase NSD2 | O96028 | NSD2 peptide methylation, AlphaScreen, 120 min | inhibition, % at 12.5 µM | actives 0.54% (n = 310,000) | AID 743445
DYRK1A inh – Dyrk1A (rat) kinase inhibition; Q63470; ADP-Glo luminescence, NFATc1 peptide; inhibition, % at 12.5 µM; actives 0.43% (n = 310,000);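 further: plate controls were vehicle with enzyme for no effect and no enzyme for full effect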
CDK5 inh – inhibitors of human CDK5/p35 kinase; actives 0.01% (n = 330,000); Q00535+Q15078; inhibition, % at 10 µM; Recombinant CDK5/p35, ADP-Glo luminescence, 60 min; AID 488839;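 active means highest replicate inhibition of at least 50% and at least 75% of replicates reaching 50%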;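 further: plate controls were DMSO neutral control for no effect and GW8510 at 10 µM for full effect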
Target sequence (Q00535 whole entry, looked up): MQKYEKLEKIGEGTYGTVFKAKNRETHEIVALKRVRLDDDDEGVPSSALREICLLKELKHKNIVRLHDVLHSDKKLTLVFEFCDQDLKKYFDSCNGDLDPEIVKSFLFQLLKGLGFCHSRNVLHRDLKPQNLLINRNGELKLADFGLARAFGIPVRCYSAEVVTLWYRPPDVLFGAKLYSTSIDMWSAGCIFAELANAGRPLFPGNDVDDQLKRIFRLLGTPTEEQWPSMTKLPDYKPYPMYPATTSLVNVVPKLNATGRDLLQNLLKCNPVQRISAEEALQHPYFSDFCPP
Target sequence (Q15078 whole entry, looked up): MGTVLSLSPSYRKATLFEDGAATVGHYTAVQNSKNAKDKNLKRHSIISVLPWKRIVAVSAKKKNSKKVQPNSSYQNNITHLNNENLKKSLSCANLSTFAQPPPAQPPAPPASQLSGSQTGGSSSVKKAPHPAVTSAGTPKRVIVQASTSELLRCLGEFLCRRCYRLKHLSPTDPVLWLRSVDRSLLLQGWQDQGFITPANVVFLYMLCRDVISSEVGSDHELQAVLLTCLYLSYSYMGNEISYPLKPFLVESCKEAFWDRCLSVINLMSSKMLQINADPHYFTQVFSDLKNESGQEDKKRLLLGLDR
Alpha artifact – interferes with AlphaScreen signal, flagging NSD2 false positives; shares compounds with NSD2 HMT inh; AlphaScreen artifact counterscreen, preloaded methylated H4 peptide; AC35, µM (top dose mostly 10 µM), without a hit: at the top dose activity change, negative = signal loss; actives 9.4% (n = 1,500); AID 1053174; call rule not given here
Starred values were filed as active, the others as inactive; ? = inconclusive; . = no result shown. Unless noted, no stated cut-off is given here; in the data, active means inhibition above about 50%; inactive means the rest.

SMILES	SR-BI DiI inh	dFosB act	SR-BI uptake up	NSD2 HMT inh	DYRK1A inh	CDK5 inh	Alpha artifact
COc1cc(OC)c(OC)cc1CNC(=O)c1cc(S(=O)(=O)N2CCOCC2)ccc1F	12.3	-8.0	-12.3	0.3	-2.7	-2.5	.
O=C(Nc1ccc(F)c(Cl)c1)C1CCCN(C2=NS(=O)(=O)c3ccccc32)C1 (stereo unspecified)	9.0	-2.0	-9.0	0.3	.	-0.7	.
O=C(Nc1nc2c(F)cc(F)cc2s1)c1ccco1	-28.6	0.6	28.6	.	8.7	3.1	.
c1coc(-c2nnc(-c3ccco3)nn2)c1	-13.0	-6.2	13.0	139.8*	4.4	-0.5	-5.7%
COc1ccc(NC(=O)c2cc3ccccc3cc2O)cc1	33.3	-20.1	-33.3	1.5	1.5	0.3	.
C[n+]1ccc(/C=C/c2ccccc2O)c2ccccc21	58.6	-4.5	-58.6	50.4*	8.8	2.2	-6.3%
Cc1ccc(-n2c(SCC(=O)Nc3ccc4c(c3)OCCO4)nnc2-c2cccnc2)cc1	.	.	.	-2.0	.	.	.
CCC[C@H]1[C@@H](NC(=O)c2cccc(N(C)C)c2)CC[C@@]23CCCN2C(=O)CCC[C@@H]13	.	.	.	2.1	.	.	.
O=C1CC(c2ccc(O)c(O)c2)Oc2c1ccc(O)c2O (stereo unspecified)	15.6	-7.1	-15.6	.	33.7	1.9	.
CCNC(=O)C1CC(=O)N(Cc2ccc3c(c2)OCO3)C(=Nc2ccc(F)cc2)S1 (stereo unspecified)	-11.4	-1.0	11.4	-1.1	-32.9	-1.0	.
CSCCC(NC(=O)c1ccco1)C(=O)NCC(c1ccccc1)N(C)C (stereo unspecified)	-9.4	-1.2	9.4	0.2	-6.2	0.1	.
CCN(CC)S(=O)(=O)c1cccc(-c2nnc(SCCCC(=O)c3ccc(F)cc3)o2)c1	13.2	-8.6	-13.2	126.6*	-2.4	0.1	-1.2%
Cc1ccc(-c2csc3nc(CN(C)Cc4ccccc4)[nH]c(=O)c23)cc1	37.0	-14.8	-37.0	59.8*	1.3	-6.6	2.3%
COCCNC(=O)c1ccc(CN2CCc3ccccc3C2)cc1	-32.3	-0.2	32.3	55.8*	1.8	-2.2	-3.7%
C/C(NCCc1ccccc1)=C1/CCOC1=O	.	.	.	65.0*	.	.	-5.9%
COc1ccc(NC(=O)Nc2cccc3c2O[C@H](CN(C)S(=O)(=O)c2ccccc2)[C@@H](C)CN([C@H](C)CO)C3=O)cc1	4.0	-11.9	-4.0	.	2.1	0.0	.
Cc1ccc(C(=O)C2CCN(S(=O)(=O)c3ccc(C(=O)O)cc3)CC2)cc1	-19.4	-0.7	19.4	65.6*	-6.7	-0.3	-4.5%
Cn1c(=O)cc(SCC(=O)N2CCOCC2)c2ccc(Cl)cc21	-4.2	-3.5	4.2	55.3*	-0.1	0.3	0.0%
COc1ccc(OC)c(Nc2nc(-c3cccc([N+](=O)[O-])c3)nc3ccccc23)c1	37.8	-8.8	-37.8	-0.8	2.1	-0.2	.
NC(=S)N/N=C/c1ccc(-c2ccccc2)o1	64.6	-7.9	-64.6	2.2	24.2	1.2	.
COC1=C(C)C(=O)C2=C(C1=O)C1C3CC4=C(C(=O)C(OC)=C(C)C4=O)C(CNC(=O)C(C)=O)N3C(C#N)C(C2)N1C (stereo unspecified)	17.4	-1.1	-17.4	74.9*	-0.7	2.1	-3.3%
O=C(/C=C/c1ccco1)Nc1cccc(C(=O)Nc2ccccc2C(=O)O)c1	-17.9	-22.3	17.9	75.8*	24.4	-8.1	0.3%
CCC(=O)Nc1nc(C)c(-c2csc(Nc3cccc(O)c3)n2)s1	51.4	-12.8	-51.4	-0.8	10.2	0.8	.
Cc1c(/C=N/n2cnnc2)c2ccccc2n1CCOc1ccc(Cl)cc1	22.3	5.5	-22.3	-0.1	2.5	1.6	.
c1ccc(CN2CCN(CCCNc3ccc4nnc(-c5ccccc5)n4n3)CC2)cc1	.	-23.9	.	.	48.8	-1.0	.
SMILES	SR-BI DiI inh	dFosB act	SR-BI uptake up	NSD2 HMT inh	DYRK1A inh	CDK5 inh	Alpha artifact
FC(F)(F)c1ccc(N/N=C/c2cccnc2)nc1	-9.1	-4.1	9.1	116.3*	23.3	8.3	-2.4%
CNCc1ccccc1Sc1ccc(O)c(O)c1	-30.3	-8.3	30.3	63.8*	-0.2	1.6	-7.6%
CCN(CC)CCCNc1nc(CN2CCOCC2)nc2sc3c(c12)CCC3	0.9	-5.1	-0.9	54.3*	-4.0	-3.6	2.9%
CCOC(=O)c1cnc(SCC(=O)Nc2ccc(N3CCOCC3)c(Cl)c2)nc1N	-21.9	-3.6	21.8	-3.0	0.8	1.7	.
Nc1nonc1C(=O)N/N=C/c1cc2c(cc1[N+](=O)[O-])OCO2	-4.5	9.8	4.5	112.8*	-6.1	1.0	-1.0%
Cc1ccc(NC(=O)C(=O)NCc2ccc(/C=C(/C#N)C(=O)NCc3cccnc3)o2)cc1	-3.6	-17.6	3.6	2.8	-3.7	-0.7	.
C=CCNc1oc(C2CCCC2)nc1C#N	-0.6	-3.2	2.2	.	-5.2	1.4	.
COC(=O)c1sc(S(=O)(=O)Nc2ccc(C)c(C)c2)c(C(=O)OC)c1C	-2.3	-2.7	2.3	50.2*	1.6	-1.3	0.4%
COc1ccc(/C=N/NC(=O)c2cccc(NC(=O)c3ccccc3Cl)c2)cc1OC	24.6	?	-24.6	-6.7	5.2	-0.1	.
O=C(NC1=NCCS1)c1csc2ccccc12	1.7	-1.4	-1.7	70.3*	-37.0	0.7	-2.8%
COc1ccc(NC2=CC(c3cccc(OC)c3)N(c3ccc(OC)cc3)C2=O)cc1 (stereo unspecified)	4.0	1.1	-4.0	51.8*	-5.6	-1.1	-7.8%
CC1CCN(S(=O)(=O)c2ccc(NC(=O)Cn3nnc(-c4ccccc4)n3)cc2)CC1	-6.8	?	6.8	.	.	-0.3	.
C/C(CC(=O)Nc1ccccn1)=N\NC(=O)C(=O)Nc1cccc(Cl)c1C	-8.4	-1.2	8.4	60.0*	5.1	0.7	-1.5%
CNC(=S)NC(CC(=O)OC)c1ccc2c(c1)OCO2 (stereo unspecified)	-7.3	-2.0	7.3	55.7*	1.5	1.0	-1.8%
C=CC(C)(C)c1c2occc2c(O)c2ccc(=O)oc12	-17.3	1.6	17.3	.	10.1	0.3	.
COc1ccc(C(=O)c2nccc3cc(OC)c(OC)cc23)cc1OC	-0.4	-6.8	0.4	89.8*	6.5	0.9	-0.9%
O=C(Cc1cccs1)NC1CCCC1	-13.6	2.9	13.6	-2.7	0.9	-2.1	.
